Most compounds without a hit are left out; they make up all but 1.5% or so of the library.
APJ antag: antagonists of human APJ apelin receptor; P35414; CHO-K1 APJ beta-arrestin complementation, luminescence; inhibition, % at 20 µM; 330,000 tested, 0.32% active;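 active = inhibition above about 40% at 20 µM, limit read from the data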;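 note: cells challenged with 10 nM apelin-13 agonist together with compound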
APJ ag: activates the human apelin receptor APJ | P35414 | CHO-K1 APJ PathHunter beta-arrestin, luminescence; 0% DMSO wells, 100% apelin | activation, % at 20 µM | 330,000 tested, 0.11% active | AID 2520;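 active = activation more than six SD over the plate average, tested at 20 µM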
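Test system: CHO-K1 APJ beta-arrestin complementation cell line | Compound: Single test compound dose, 20 µM final, 1% DMSO | Incubation: Compound 90 min 25 °C, reagent 1 h | Measured by: beta-gal luminescence | Read-out basis: APJ–arrestin association signal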
CCR6 antagonist: blocks CCL20-driven beta-arrestin recruitment at human CCR6. P51684. CHO-K1 CCR6 PathHunter beta-arrestin, luminescence, CCL20-stimulated. inhibition, % at 20 µM. 340,000 tested, 0.49% active. AID 493098;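 active = compounds whose inhibition of the agonist-driven luminescence signal at 20 µM reaches about 50%, limit read from the data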;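 note: cells stimulated with CCL20 at 14 nM final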
EBI2 block: EBI2 (human) antagonism; 360,000 tested, 0.81% active; EBI2 beta-arrestin recruitment, luminescence, 7a,25-OHC stimulated; AID 651636; inhibition, % at 5 µM; in the data active = inhibition above about 38%;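 note: enzyme fragment complementation signal reports receptor beta-arrestin coupling in cells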
Target sequence (P32249 whole entry, looked up, the tested form may be a part): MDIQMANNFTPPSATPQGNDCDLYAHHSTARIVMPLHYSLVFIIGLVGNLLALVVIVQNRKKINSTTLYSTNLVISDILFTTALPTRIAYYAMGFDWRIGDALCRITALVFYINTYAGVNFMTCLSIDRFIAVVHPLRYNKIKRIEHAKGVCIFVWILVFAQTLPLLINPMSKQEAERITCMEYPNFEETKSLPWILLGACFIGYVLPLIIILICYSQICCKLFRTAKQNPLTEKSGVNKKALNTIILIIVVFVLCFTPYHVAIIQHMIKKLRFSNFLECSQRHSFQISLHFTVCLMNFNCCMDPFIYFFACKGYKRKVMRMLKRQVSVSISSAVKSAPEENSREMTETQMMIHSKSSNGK
CXCR6 block: CXCR6 (human) receptor inhibition; O00574; CHO-K1 PathHunter CXCR6 beta-arrestin, luminescence; inhibition, % at 20 µM; 360,000 tested, 0.36% active; AID 602244; in the data active = inhibition above about 34%, passing the limit was not always enough;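 note: antagonist mode with CXCL16 agonist at 10 nM final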
Target sequence (O00574 whole entry, looked up): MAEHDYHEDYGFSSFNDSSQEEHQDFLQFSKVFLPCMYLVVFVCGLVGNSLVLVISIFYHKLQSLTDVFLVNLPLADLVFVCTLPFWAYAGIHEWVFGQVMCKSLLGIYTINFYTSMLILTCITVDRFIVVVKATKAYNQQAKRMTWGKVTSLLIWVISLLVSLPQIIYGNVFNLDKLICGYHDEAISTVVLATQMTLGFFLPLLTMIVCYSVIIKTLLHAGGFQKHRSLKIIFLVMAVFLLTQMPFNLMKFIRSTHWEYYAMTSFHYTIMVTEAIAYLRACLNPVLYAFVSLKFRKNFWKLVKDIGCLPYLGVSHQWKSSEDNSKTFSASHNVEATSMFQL
EBI2 conf: EBI2 (human) antagonism, single concentration confirmation; shares compounds with EBI2 block; EBI2 beta-arrestin luminescence, 7a,25-OHC antagonism; inhibition, % at 5 µM; 2,400 tested, 29% active; AID 651997;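 active = inhibition of at least 50%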
EBI2 agonist: EBI2 agonism counter-screen | activation, % at 5 µM | 2,400 tested, under 10 active | EBI2-expressing cells, agonist mode, luminescence, 60 min; 0% vehicle, 100% 7α,25-dihydroxycholesterol control | shares compounds with EBI2 block;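 active = activation of at least 50%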
bGal counter: inhibits E. coli beta-galactosidase, counter-screen for EBI2 antagonists; shares compounds with EBI2 block; purified beta-galactosidase, luminescent Galacton Star, 15 min; inhibition, % at 5 µM; 2,400 tested, 1% active;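 active = replicate-average signal at least 3 plate SD below neutral wells, shown as high inhibition, flagging enzyme-inhibiting false positives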;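 note: higher means stronger loss of beta-gal luminescence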
Each line names hits and unclear results; the compound was inactive in the other large screens (follow-up assays come after a bar, where shown).

C[C@H](CO)N1C[C@H](C)[C@@H](CN(C)Cc2ccncc2)OCCCC[C@H](C)Oc2ccc(NC(=O)CCCN(C)C)cc2C1=O	none (no result: APJ antag, APJ ag, CCR6 antagonist)
Cc1cccc(OCC(=O)N2CCN(c3nnc(-c4ccccc4)c4ccccc34)CC2)c1	EBI2 block 55.2 | EBI2 conf inactive | EBI2 agonist inactive | bGal counter inactive
Cc1ccc(CNC(=S)Nc2cc(C(=O)O)ccc2C)cc1	none
CC(=O)NC(c1ccc(F)c(F)c1)c1nc(-c2cccc(C(=O)O)c2)cs1 (configuration not stated)	none (no result: APJ antag, APJ ag, CCR6 antagonist)
COc1ccc(CCN2CC(C(=O)N(C)Cc3ccccn3)CCC2=O)cc1 (configuration not stated)	none (no result: APJ antag, APJ ag, CCR6 antagonist)
CCOc1ccc(C(=O)NC(=S)Nc2ccc(N3CCCCC3)cc2)cc1[N+](=O)[O-]	none
CC1(C(=O)NCc2cccs2)Cc2c(-c3ccc(C(N)=O)cc3)ccnc2O1 (configuration not stated)	none (no result: APJ antag, APJ ag, CCR6 antagonist)
Cc1cc(C)cc(C(=O)O/N=C(\N)c2ccc(Br)cc2)c1	none
COc1ccc(C(=O)Nc2nc(C)cc(C)n2)cc1[N+](=O)[O-]	none
COc1ccc(OCc2nnc(SCC(=O)N3c4ccccc4Sc4ccc(Cl)cc43)o2)cc1	EBI2 block 66 | EBI2 conf 54 | EBI2 agonist inactive | bGal counter inactive
CN1CCN(C(=O)/C=C/c2ccc(Cl)c(Cl)c2)CC1	EBI2 block 92 | EBI2 conf 61 | EBI2 agonist inactive | bGal counter inactive
Cn1cc(S(=O)(=O)N2CCc3ccccc32)cc1C(=O)Nc1ccc(Cl)cc1	EBI2 block 46 | EBI2 conf inactive | EBI2 agonist inactive | bGal counter inactive
Cc1cc(N2CCN(c3nc(-c4ccccc4)cs3)CC2)c2ccccc2n1	EBI2 block 55 | EBI2 conf inactive | EBI2 agonist inactive | bGal counter inactive
CC(=O)c1ccc(NC(=O)C2CCCNC2=O)cc1 (configuration not stated)	EBI2 block 55.2 | EBI2 conf inactive | EBI2 agonist inactive | bGal counter inactive
NS(=O)(=O)c1ccc(N/N=C/c2ccc(O)cc2O)c([N+](=O)[O-])c1	EBI2 block 43 | EBI2 conf inactive | EBI2 agonist inactive | bGal counter inactive
Cc1cc(C(=O)COC(=O)C2CCN(C(=O)c3ccc(Cl)cc3)CC2)c(C)n1CC1CCCO1 (configuration not stated)	EBI2 block 72.7 | EBI2 conf 50.6 | EBI2 agonist inactive | bGal counter inactive
CCNC(=S)Nc1ccc(OCC)cc1	none
CC(C)c1ccccc1OCCNC(=O)c1cncc(Br)c1	EBI2 block 47 | EBI2 conf inactive | EBI2 agonist inactive | bGal counter inactive
CC(=O)N(C)c1ccc(NC(=S)Nc2ccc(C(C)C)cc2)cc1	EBI2 block 51.5 | EBI2 conf inactive | EBI2 agonist inactive | bGal counter inactive
OCc1cccc(-c2cnc3c(Nc4cccc(OC(F)(F)C(F)F)c4)nccn23)c1	EBI2 block 51 (no result: APJ antag, APJ ag, CCR6 antagonist) | EBI2 conf 51 | EBI2 agonist inactive | bGal counter inactive
CCCCn1c2ccc(C)cc2c2nnc(SCCN3CCCCC3)nc21	EBI2 block 69.2 | EBI2 conf inactive | EBI2 agonist inactive | bGal counter inactive
CCc1nc2ccc(C(=O)Nc3ccc(C(N)=O)cc3)cn2c1N(CCC(C)C)CCN(C)C	none (no result: APJ antag, APJ ag, CCR6 antagonist)
CC1=C(C(=O)N(C)C)CC(CC(=O)NCCCN(C)C)C(=O)N1Cc1ccccc1 (configuration not stated)	none (no result: APJ antag, APJ ag, CCR6 antagonist)
O=C1CC2(CCN(C(=O)C3CC(=O)N(c4ccccc4)C3)CC2)Oc2ccccc21 (configuration not stated)	EBI2 block 64.5 | EBI2 conf inactive | EBI2 agonist inactive | bGal counter inactive
CCOC(=O)/C(C#N)=C/c1c(Oc2cccc(C)c2)nc2ccccn2c1=O	none
O=C(O)c1ccccc1NS(=O)(=O)c1cccc(C(F)(F)F)c1	none
COc1ccc(N(C(=O)Cn2nnc(-c3ccc(Cl)cc3)n2)C(C(=O)NCC2CCCO2)c2ccncc2)cc1 (configuration not stated)	none
Cn1nnc2c(sc3nc(N4CCOCC4)c4c(c32)CCCC4)c1=O	EBI2 block 48.9 | EBI2 conf inactive | EBI2 agonist inactive | bGal counter inactive
Cc1nn(-c2ccccc2)c(C)c1/C=N/NC(=O)c1cc(-c2ccc(Br)s2)[nH]n1	EBI2 block 59.1 | EBI2 conf inactive | EBI2 agonist inactive | bGal counter inactive
C=CCN1C(=O)NC(c2ccccc2)(C(F)(F)F)S/C1=C(\C#N)c1nnc(N2CCOCC2)n1-c1ccccc1 (configuration not stated)	EBI2 block 53 | EBI2 conf 53 | EBI2 agonist inactive | bGal counter inactive
COc1ccc(NC(=O)N2CCN(c3ccc([N+](=O)[O-])cc3)CC2)cc1	EBI2 block 62.3 | EBI2 conf inactive | EBI2 agonist inactive | bGal counter inactive
O=C(Nc1cccs1)Nc1nnc([C@@H]2C[C@H](O)[C@@H](CO)O2)s1	none (no result: APJ antag, APJ ag, CCR6 antagonist)
N/C(Cc1cccc2ccccc12)=N\OC(=O)c1ccccc1F	none
CCc1nc2ccc(C(=O)N(C)C(C)C)cn2c1N(CC)Cc1cccc(Br)c1	none (no result: APJ antag, APJ ag, CCR6 antagonist)
COc1ccc(N2CCN(C(=O)NC3CC(=O)N(c4ccc(OC)cc4)C3)CC2)cc1 (configuration not stated)	EBI2 block 46.0 | EBI2 conf inactive | EBI2 agonist inactive | bGal counter inactive
COc1cc(/C=C(\C#N)C(=O)NC2CCCCC2C)ccc1OS(=O)(=O)c1ccc(C)cc1 (configuration not stated)	EBI2 block 62.5 | EBI2 conf 68.9 | EBI2 agonist inactive | bGal counter inactive
FC(F)(F)c1cccc(Oc2nc(-c3ccccc3)nnc2C(F)(F)F)c1	none
CCOC(=O)c1cnn(-c2nc(-c3ccc(C)cc3)cs2)c1C(F)(F)F	EBI2 block 45.0 (no result: APJ antag, APJ ag) | EBI2 conf inactive | EBI2 agonist inactive | bGal counter inactive
CCOC(=O)C1CCN(C(=O)CSc2ccc(Br)cc2)CC1	EBI2 block 83.7 | EBI2 conf 54.3 | EBI2 agonist inactive | bGal counter inactive
Cc1nc2ccc(S(=O)(=O)CCC(=O)NCc3ccc(Cl)cc3)cc2s1	none (no result: APJ antag, APJ ag, CCR6 antagonist)
CCC(c1nnnn1-c1ccc2c(c1)OCCO2)N1CCN(c2cccc(C)c2C)CC1 (configuration not stated)	none (no result: APJ antag, APJ ag, CCR6 antagonist)
O=C(NCc1ccccc1)c1ccc(Oc2ccc(C(=O)NCc3ccccc3)cc2)cc1	EBI2 block 47 | EBI2 conf inactive | EBI2 agonist inactive | bGal counter inactive
Brc1ccccc1OCCOc1cccc2cccnc12	none
O=C1C=C(c2cccc(Br)c2)C[C@@H](c2ccc(Cl)cc2)C1	EBI2 block 46.5 | EBI2 conf inactive | EBI2 agonist inactive | bGal counter inactive
COc1ccc(OCC(=O)N2CCN(C(=O)COc3ccc(Br)cc3)CC2)cc1	EBI2 block 80 | EBI2 conf 56 | EBI2 agonist inactive | bGal counter inactive

Assay outcomes (PubChem)
